From paper PMC4577306 (Biochimica et biophysica acta, 2015) come the findings set out here.

No end group written: not given here.

Usually Kd stands for the constant that tells how readily two partners part at equilibrium.

Assay [1] addresses human RIIα (Homo sapiens, UniProt P13861). The assay can be described thus: SPR kinetics of RIIα on immobilized neurochondrin peptides. The class given is binding. To be noted: for kon: read-out: ka (apparent association rate constant). An outline of the steps: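 Human RIIα purified by cAMP affinity chromatography. Test peptides dissolved in DMSO, amine-coupled to CM5 chips after 10 min NHS/EDC activation to about 1 RU, then blocked with 1 M ethanolamine-HCl pH 8.5, at 5 μL/min and 25 °C. Activated/deactivated reference flow cell. Running buffer 100 mM Tris, 150 mM NaCl, 0.005% Tween 20, pH 7.4, 25 °C. Surfaces regenerated with SDS, 4 M guanidinium-HCl and 1 M NaCl buffer.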

The target in assay [2] is neurochondrin peptide II (human). Description: SPR.
For assay [3], the target named is neurochondrin peptide I (human). The assay can be described thus: SPR. On the technique in general: In SPR one partner is held on a chip, and binding of the other changes the refractive index at the surface.

Sequence of human RIIα (P13861 whole entry): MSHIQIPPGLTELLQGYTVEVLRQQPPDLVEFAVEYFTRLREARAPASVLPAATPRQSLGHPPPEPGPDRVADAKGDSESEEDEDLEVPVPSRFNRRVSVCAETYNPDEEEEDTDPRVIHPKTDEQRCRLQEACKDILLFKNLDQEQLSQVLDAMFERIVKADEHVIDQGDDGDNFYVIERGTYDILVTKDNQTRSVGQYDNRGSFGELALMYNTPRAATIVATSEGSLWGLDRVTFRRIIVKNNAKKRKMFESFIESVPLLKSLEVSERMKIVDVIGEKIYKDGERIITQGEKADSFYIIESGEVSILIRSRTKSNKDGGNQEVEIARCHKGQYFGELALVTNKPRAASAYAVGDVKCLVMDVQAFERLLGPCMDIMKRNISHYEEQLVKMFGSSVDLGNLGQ

As to KLSSWQRNPALKLAARLAHA-NH2 [peptide II], in assay [1], the Kd was 9.6 ± 4.8 nM and the kon worked out at 110000 ± 5e+09 M⁻¹ s⁻¹.
Consider “human RIIα subunit of cAMP-dependent protein kinase (PKA) (from UniProt P13861 1-404) (natural protein)”, for which the Kd worked out at 9.6 nM in assay [2] and 9.3 nM in assay [3].
For YAGDIDAKTRRRIFDAVGFTF-NH2 [peptide I], in assay [1], binding was characterised by a dissociation constant (Kd) of 9.3 ± 3.1 nM and the kon is 120000 ± 1e+09 M⁻¹ s⁻¹.
